From PubChem BioAssay AID651628 (The Scripps Research Institute Molecular Screening Center, 2012)
Active and inactive are the calls of the source.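 The calls were made as follows: active = at least one off-target enzyme showing weaker fluorescent probe labeling in any proteome panel; inactive = no off-target enzyme affected in any panel.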

System: Soluble Proteome
Assay: proteome-wide probe labelling blockade by competitive ABPP – cell lysate, gel-based fluorescence, soluble and membrane fractions, selectivity assay for PAD4 inhibitor project, late-stage follow-up (AID 651628)
Conditions: MCF7 proteome, CA-Rh gel-based ABPP, anti-target count, at 50 µM, hits give high values
Summary of the method: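 Material: MCF7 cell proteome, soluble or membrane fraction | Medium: DPBS | Doses: Compound at 10 or 50 µM | Schedule: Compound 1 h, probe 1 h, 25 °C | Measured by: SDS-PAGE separation with in-gel fluorescence scanning of labelled bands | Control set: DMSO-only reference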

| Structure (SMILES) | number of anti-targets |
| --- | --- |
| COC1=C(I)C(=O)c2nc(C#N)ccc2C1=O | > 5 (active) |
| NC1=CC(=O)c2ccc(-c3cccc(C(=O)O)n3)nc2C1=O | 0 (inactive) |
| COC1=C(N)C(=O)c2nc(-c3nc(C(=O)O)c(C)c(-c4ccc(OC)c(OC)c4O)c3N)ccc2C1=O | 0 (inactive) |
| O=C1C=C(Br)C(=O)c2ncccc21 | > 5 (active) |
| COC(=O)c1cccc(-c2ccc3c(n2)C(=O)C(N)=CC3=O)n1 | 0 (inactive) |
| COC1=C(Br)C(=O)c2nc(-c3ccccn3)ccc2C1=O | > 5 (active) |
| COC(=O)c1nc(C(=O)OC)c(NC(C)=O)c(-c2ccccc2Br)c1C | 0 (inactive) |
| COC(=O)c1cccc(-c2ccc3c(n2)C(=O)C(Br)=CC3=O)n1 | 0 (inactive) |
| COC1=C(N)C(=O)c2ncccc2C1=O | 0 (inactive) |
| NC1=CC(=O)c2ccc(-c3ccccn3)nc2C1=O | 0 (inactive) |
| NC1=CC(=O)c2cccnc2C1=O | 0 (inactive) |
| O=C1C(O)=C(O)C(=O)c2ncccc21 | 3 (active) |
| COC1=C(Br)C(=O)c2ncccc2C1=O | > 5 (active) |
| COC1=CC(=O)c2nc(C#N)ccc2C1=O | > 5 (active) |
